Assay outcomes from PubChem BioAssay.
HGIII-sPLA2 inh = human group III sPLA2 inhibitors, primary screen, biochemical, QFRET, BODIPY PC-A2 liposome substrate | QFRET BODIPY PC-A2 liposome hydrolysis, fluorescence | hit rate 0.56% among 370,000 | Group 3 secretory phospholipase A2 (Homo sapiens), Q9NZ20 | inhibition, % at 12.2 µM;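 active = inhibition above mean plus 3 SD of compounds lying within the high and low control bounds, cut at about 19% in these data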;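 note: 0% = median of test compound wells and 100% = no enzyme DMSO wells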
Lipid droplet = inhibitors of hepatocyte lipid droplet formation, primary screen, imaging, high-throughput imaging, BODIPY stain. AML12 mouse hepatocytes, oleate lipid droplets. inhibition, % at 6.5 µM. hit rate 0.4% among 240,000;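 active = lipid droplet intensity inhibited by at least 50%, with more than 500 cells counted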
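Material: mouse AML12 hepatocyte cell line, fixed after treatment; Timing: compound with oleate, overnight; Technique: high-content imaging of BODIPY-stained droplets and DAPI nuclei; Probe or stimulus: oleate, 100 µM final; Dosing: compound at 6.5 µM only.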
m5-HT2A agonist = mouse Htr2a agonists via beta-arrestin recruitment, primary screen, cell-based, luminescence; CHO-K1 mHTR2A beta-arrestin complementation; percent of 30 µM serotonin response; hit rate 0.66% among 360,000; AID 624169, 2012; activation, % at 7.6 µM;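 active = activation above a run cutoff, the mean activation of all tested compounds plus 3 SD, cut at about 14% in these data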;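 note: 0% = plate median of compound wells and 100% = 30 µM serotonin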
NRP1-CendR mod = modulators of CendR peptide binding to NRP-1, primary screen, biochemical, fluorescence polarization, uHTS; hit rate 0.85% among 360,000; AID 602438, 2012; inhibition, % at 25 µM; FAM-RPARPAR peptide binding to NRP-1;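 active = inhibition or corrected inhibition above about 18%, plus a signal ratio from 0.5 to 1.5, limit read from the data, passing the limit was not always enough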
Arrestin-AP2 inh = inhibitors of beta-arrestin/AP2 binding, primary screen, biochemical, GPCR trafficking, flow cytometry. beta-arrestin 1 C-terminal peptide binding to AP2 beta2-adaptin appendage (human). FITC-arrestin peptide / GST-AP2 beads; AP2 beta2 appendage carries R879A mutation. inhibition, % at 10 µM. hit rate 0.31% among 340,000;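 active = inhibition above a set limit, near 3 SD of compounds lacking own fluorescence, cut at about 54% in these data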;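 note: plate controls were DMSO wells for no effect and 5 µM unlabelled arrestin peptide for full effect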
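System: GST-AP2 R879A glutathione beads. Medium: PBS with 0.05% Tween 20 and 0.1% BSA. Also added: FITC-arrestin peptide, 50 nM. Incubation: 12 min plus 1 h, RT. Measured by: high-throughput flow cytometry of beads, ex 488, em 535 nm. Evaluation: percent drop in bead-associated FITC signal.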
M18AAP inhibitor = PfM18AAP inhibitors, malaria aminopeptidase, primary screen, biochemical, QFRET, recombinant enzyme; AID 1822, 2009; inhibition, % at 7.35 µM; hit rate 1.2% among 290,000; M18 aspartyl aminopeptidase (Plasmodium falciparum 3D7); H-Glu-NHMec fluorogenic cleavage;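 active = inhibition above the campaign mean inhibition over all tested compounds plus 3 SD, cut at about 28% in these data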;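 note: 0% = plate median of test compound wells and 100% = 2 mM ZnCl2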
hGIII sPLA2 conf = human group III sPLA2 inhibitors, confirmation, biochemical, QFRET, triplicate. AID 743280, 2014. hit rate 34% among 2,000. recombinant hGIII-sPLA2, BODIPY PC-A2 QFRET fluorescence. shares compounds with HGIII-sPLA2 inh. inhibition, % at 12.2 µM;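 active = mean inhibition across triplicates above the hit cutoff set in the earlier primary screen, cut at about 19% in these data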;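 note: 0% = enzyme with DMSO and 100% = DMSO wells lacking enzyme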
BODIPY interf = 535nm fluorescence optical interference, confirmation, artefact control for HGIII-sPLA2 inhibitor project, biochemical, QFRET | shares compounds with HGIII-sPLA2 inh | BODIPY FL product fluorescence interference | inhibition, % at 12.2 µM | hit rate 8.5% among 2,000;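 active = average inhibition above the solvent-only control mean plus 3 SD, cut at about 6% in these data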;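 note: 0% = DMSO with substrate plus product and 100% = DMSO with substrate alone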
535nm interf DR = 535nm fluorescence optical interference, dose response, artefact control for HGIII-sPLA2 inhibitor project, biochemical, QFRET | shares compounds with HGIII-sPLA2 inh | BODIPY FL product fluorescence interference, cell-free | IC50, µM | 240 tested, under 10 active;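 active = IC50 at or below 10 µM; inactive = IC50 above 10 µM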
Numbers without * were called inactive; . = not tested or not shown. In the library only some 3.3% were active in any assay of this set; here they are far more common.

SMILES | HGIII-sPLA2 inh | Lipid droplet | m5-HT2A agonist | NRP1-CendR mod | Arrestin-AP2 inh | M18AAP inhibitor | hGIII sPLA2 conf | BODIPY interf | others
CCC(=O)Nc1ccc2c(c1)C(=O)N(C)[C@@H]1CC[C@@H](CC(=O)NCc3ccc(OC)cc3)O[C@H]1CO2 | 19* | . | . | . | . | . | 1 | -5
O=C(Cc1ccccc1)NNC(=S)NC(=O)c1cccs1 | 21* | -4 | -7 | -8 | -47 | 12 | 35* | -5 | 535nm interf DR=>122
Cc1ccccc1NC(=S)N/N=C/c1ccc(O)cc1O | 7 | 9 | 6 | -1 | 21 | 26 | . | .
COc1ccc(CCC(=O)NNC(=S)Nc2cccc(C(C)=O)c2)cc1 | 20* | 3 | 9 | 22 | 19 | -5 | 28* | 1 | 535nm interf DR=>122
O=C(N/N=C/c1ccncc1)c1cc([N+](=O)[O-])cc([N+](=O)[O-])c1O | 20* | . | -1 | 0 | 29 | 11 | 14 | 0
O=[N+]([O-])c1ccccc1/C=N/n1c(C2CCCCC2)n[nH]c1=S | 20* | -25 | -4 | -9 | -3 | 9 | 28* | 5 | 535nm interf DR=>122
CCOC(=O)C1(C(=O)OCC)N=C(c2ccccc2)C=C1c1ccccc1 | -17 | . | . | . | . | . | . | .
Cc1ccc(NC(=S)N2CCN(Cc3ccccc3)CC2)c(C)c1 | 21* | 11 | 9 | 0 | -20 | -10 | 14 | -12
CCOc1ccc(-c2nc(C#N)c(N3CCN(C)CC3)o2)cc1 | 3 | -13 | 1 | -6 | 9 | -5 | . | .
C[C@H](NC(=O)c1ccc(Cl)c(S(=O)(=O)N2CCOCC2)c1)c1nc2ccccc2[nH]1 | 11 | . | -7 | -4 | -2 | . | . | .
C=CCNC(=S)NNC(=O)c1ccc(C)c(Cl)c1 | 23* | -4 | 1 | -4 | -8 | 4 | 21* | 3
CC1=CC(=O)C(C2CCCCC2)=C/C1=N\OS(=O)(=O)c1ccccc1 | -3 | . | . | . | . | . | . | .
Cc1ccc2nc(-c3cc(N)cc(N)c3)oc2c1 | 23* | . | 0 | -10 | -6 | 4 | 36* | -2 | 535nm interf DR=>122
COc1ccc(OC)c2c1C(=O)c1ccccc1C2=O | -3 | . | . | . | . | 13 | . | .
CCOC(=O)c1cc2c(=Cc3ccc(N(C)C)cc3)c3ccccc3n2[n+]1C | 28* | . | -3 | -74 | 13 | . | 35* | -13 | 535nm interf DR=>122
COc1ccc(CC(=O)NNC(=O)c2cnccn2)cc1 | 20* | 0 | 0 | -8 | 22 | 29* | 8 | -7
CC/S(=N\S(=O)(=O)c1ccc(C)cc1)c1ccccc1 (configuration not stated) | 0 | 4 | 3 | -11 | 34 | 1 | . | .
Oc1c(N=Nc2nn[nH]n2)ccc2ccccc12 | -9 | . | -4 | 15 | . | . | . | .
COc1cccc(C2c3[nH]c4ccccc4c3CCN2C(=O)c2ccccc2F)c1OC (configuration not stated) | -16 | 48 | -6 | -2 | 40 | 5 | . | .
COC(=O)c1cc(C)nc2c1c(C)nn2-c1ccccc1 | 10 | . | -1 | -8 | -27 | . | . | .
COc1ccc(OCc2cc(C(=O)O)c(C)o2)cc1 | . | -15 | . | . | . | 6 | . | .
Cc1cccc(NC(=O)Oc2ccc(Cl)c3cccnc23)c1 | 0 | . | -5 | -6 | . | . | . | .
CCN1C(=O)/C(=C2/C=Cc3ccccc3N2CC)SC1=S | 21* | 16 | -2 | -2 | 1 | -2 | 43* | 5 | 535nm interf DR=>122
COc1cccc(N(C)C(=O)[C@@H](C)[C@@H](O)c2ccc(C(C)=O)cc2)c1 | 1 | . | . | . | . | . | . | .
CCOc1ccccc1NC(=O)c1ccc(S(=O)(=O)N2CCCCC2)cc1 | -5 | 5 | -7 | 0 | 26 | 0 | . | .
SMILES | HGIII-sPLA2 inh | Lipid droplet | m5-HT2A agonist | NRP1-CendR mod | Arrestin-AP2 inh | M18AAP inhibitor | hGIII sPLA2 conf | BODIPY interf | others
Clc1ccc2c(c1)Nc1ccccc1CC2 | 22* | . | -2 | 4 | 31 | . | 15 | 8.2*
Cc1nn(CC(=O)NNC(=S)Nc2ccccc2)c(C)c1[N+](=O)[O-] | 20* | -7 | 2 | -1 | 5 | 8 | 22* | 0
O=C(OCc1nc2ccccc2s1)c1cc2ccccc2oc1=O | 22* | -1 | . | . | . | -3 | 9 | -8
CCOc1ccccc1Oc1nc(-c2ccccc2O)nc2ccccc12 | 20* | -8 | -1 | -2 | -5 | 0 | -15 | -2
CC(=O)CC1(O)C(=O)N(CN2CCN(c3ccccc3)CC2)c2ccccc21 (configuration not stated) | 4 | . | 0 | -7 | -7 | 7 | . | .
CCOC(=O)CC[C@H]1CC[C@]2(CCCN(C(=O)c3ccc4ccccc4n3)C2)O1 | -1 | . | . | . | . | . | . | .
CC(c1ccccc1)n1c(-c2ccccc2F)n[nH]c1=S (configuration not stated) | 24* | -10 | 6 | 3 | -1 | 2 | 8 | -1
CC(=C/c1ccccc1)/C=N/n1c(-c2ccncc2)n[nH]c1=S | 18 | -3 | -2 | 18 | -9 | 16 | . | .
S=c1[nH]c2cc(Cl)ccc2s1 | 24* | . | 1 | 0 | 10 | 2 | 21* | 1
O=C(NCCCN1CCOCC1)c1cccc(S(=O)(=O)N2CCc3ccccc32)c1 | -6 | . | -4 | 5 | . | . | . | .
COc1cc(/C=C2\SC(=S)N(C(C(=O)O)c3ccccc3)C2=O)ccc1O (configuration not stated) | -12 | 2 | -5 | -272 | -2 | 23 | . | .
O=C(CSc1nc2ccccc2nc1N1CCCC1)Nc1ccc(Cl)cc1 | 1 | 8 | 3 | 0 | 14 | -4 | . | .
NS(=O)(=O)c1ccc(N=Nc2c(O)c(C(=O)O)cc3ccccc23)cc1 | 33* | 4 | -5 | 4 | 1 | -3 | 25* | -2
COc1ccccc1Cn1c(=S)[nH]c2cc(C(=O)NCCCN3CCOCC3)ccc2c1=O | 20* | -8 | -7 | 4 | 3 | 8 | 12 | -9
